Experimental data published in ChEMBL document CHEMBL4321879, “Novel Class of Colony-Stimulating Factor 1 Receptor Kinase Inhibitors Based on an o-Aminopyridyl Alkynyl Scaffold as Potential Treatment for Inflammatory Disorders” (J Med Chem, 2020).

What was measured:
FLT3 = FLT3 (Homo sapiens, UniProt P36888); assay: Inhibition of recombinant human N-terminal GST-tagged FLT3 (564 to end residues) expressed in Sf21 insect cells at 1000 nM using poly (Glu, Tyr)4:1 as substrate measured after 1 hr by ELISA relative to control; details: probe poly (Glu, Tyr)4:1
Method in brief: (§1)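 Recombinant kinase was incubated with compound in reaction buffer containing 5 μM ATP, in wells precoated with poly(Glu,Tyr) 4:1, for 1 h at 37 °C. Phosphorylation was detected by ELISA.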

[1] = biological target: Platelet-derived growth factor receptor beta (Homo sapiens) (UniProt P09619); assay: Inhibition of recombinant human N-terminal His6-tagged PDGFRbeta (557 to end residues) expressed in baculovirus infected Sf21 insect cells at 100 nM using poly (Glu, Tyr)4:1 as substrate measured after 1 hr by ELISA relative to control
Method in brief: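 ELISA kinase assay: recombinant kinase added to wells precoated with poly(Glu,Tyr)4:1 and incubated with compound in reaction buffer containing 5 μM ATP, 37 °C for 1 h; wells then washed before antibody detection.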

[2] = biological target: Proto-oncogene tyrosine-protein kinase receptor Ret (Homo sapiens) (UniProt P07949); assay: Inhibition of recombinant human N-terminal GST-tagged RET (658 to end residues) expressed in baculovirus infected Sf21 insect cells at 100 nM using poly (Glu, Tyr)4:1 as substrate measured after 1 hr by ELISA relative to control; method in brief: as §1
[3] = biological target: Tyrosine-protein kinase ABL1 (Homo sapiens) (UniProt P00519); assay: Inhibition of recombinant human N-terminal His6-tagged Abl (27 to end residues) expressed in baculovirus infected Sf21 insect cells at 100 nM using poly (Glu, Tyr)4:1 as substrate measured after 1 hr by ELISA relative to control; method in brief: as §1
[4] = biological target: Proto-oncogene tyrosine-protein kinase receptor Ret (Homo sapiens) (UniProt P07949); assay: Inhibition of recombinant human N-terminal GST-tagged RET (658 to end residues) expressed in baculovirus infected Sf21 insect cells at 10 nM using poly (Glu, Tyr)4:1 as substrate measured after 1 hr by ELISA relative to control; method in brief: as §1
RAW264.7 = assay: Antiinflammatory activity in mouse RAW264.7 cells assessed as reduction in LPS-induced IL6 release measured after 24 hrs by ELISA; type: functional, cell-based; details: RAW264.7, 24 h
Method in brief: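 RAW264.7 cells in DMEM with 10% FBS and 0.125% DMSO were incubated with compound, then primed with LPS 1 μg/mL for 24 h. Supernatant TNF-α and IL-6 measured by mouse ELISA. IC50 from log(inhibitor) versus normalized response nonlinear fit.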

Chain of Proto-oncogene tyrosine-protein kinase receptor Ret (Homo sapiens) (P07949 whole entry): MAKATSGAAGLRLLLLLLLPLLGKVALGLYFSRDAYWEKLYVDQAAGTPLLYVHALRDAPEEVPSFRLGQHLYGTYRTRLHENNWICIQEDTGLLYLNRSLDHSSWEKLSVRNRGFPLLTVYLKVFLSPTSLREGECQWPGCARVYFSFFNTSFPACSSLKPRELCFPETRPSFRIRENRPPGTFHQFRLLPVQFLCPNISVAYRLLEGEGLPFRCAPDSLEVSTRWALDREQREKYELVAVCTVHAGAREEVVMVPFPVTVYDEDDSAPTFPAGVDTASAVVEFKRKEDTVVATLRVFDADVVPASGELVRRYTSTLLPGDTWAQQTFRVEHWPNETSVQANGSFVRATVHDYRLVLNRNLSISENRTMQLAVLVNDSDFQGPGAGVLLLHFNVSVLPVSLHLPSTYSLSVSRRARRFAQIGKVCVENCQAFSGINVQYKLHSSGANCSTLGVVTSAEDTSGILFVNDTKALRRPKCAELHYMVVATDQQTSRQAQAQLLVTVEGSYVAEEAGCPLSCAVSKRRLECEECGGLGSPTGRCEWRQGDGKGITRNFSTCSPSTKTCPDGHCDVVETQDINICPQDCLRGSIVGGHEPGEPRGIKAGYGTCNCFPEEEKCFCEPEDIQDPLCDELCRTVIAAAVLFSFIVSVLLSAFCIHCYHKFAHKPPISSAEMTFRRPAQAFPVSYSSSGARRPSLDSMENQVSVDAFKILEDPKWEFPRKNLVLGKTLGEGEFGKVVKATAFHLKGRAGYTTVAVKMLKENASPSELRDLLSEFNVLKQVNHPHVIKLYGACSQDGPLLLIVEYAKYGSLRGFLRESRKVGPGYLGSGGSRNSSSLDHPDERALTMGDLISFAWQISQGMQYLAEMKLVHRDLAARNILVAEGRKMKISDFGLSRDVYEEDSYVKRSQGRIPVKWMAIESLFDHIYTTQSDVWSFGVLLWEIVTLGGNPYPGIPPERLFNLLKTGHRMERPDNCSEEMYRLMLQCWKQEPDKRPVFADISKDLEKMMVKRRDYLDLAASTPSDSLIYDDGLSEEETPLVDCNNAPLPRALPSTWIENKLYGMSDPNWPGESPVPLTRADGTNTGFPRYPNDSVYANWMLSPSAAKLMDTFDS
Chain of Tyrosine-protein kinase ABL1 (Homo sapiens) (P00519 whole entry): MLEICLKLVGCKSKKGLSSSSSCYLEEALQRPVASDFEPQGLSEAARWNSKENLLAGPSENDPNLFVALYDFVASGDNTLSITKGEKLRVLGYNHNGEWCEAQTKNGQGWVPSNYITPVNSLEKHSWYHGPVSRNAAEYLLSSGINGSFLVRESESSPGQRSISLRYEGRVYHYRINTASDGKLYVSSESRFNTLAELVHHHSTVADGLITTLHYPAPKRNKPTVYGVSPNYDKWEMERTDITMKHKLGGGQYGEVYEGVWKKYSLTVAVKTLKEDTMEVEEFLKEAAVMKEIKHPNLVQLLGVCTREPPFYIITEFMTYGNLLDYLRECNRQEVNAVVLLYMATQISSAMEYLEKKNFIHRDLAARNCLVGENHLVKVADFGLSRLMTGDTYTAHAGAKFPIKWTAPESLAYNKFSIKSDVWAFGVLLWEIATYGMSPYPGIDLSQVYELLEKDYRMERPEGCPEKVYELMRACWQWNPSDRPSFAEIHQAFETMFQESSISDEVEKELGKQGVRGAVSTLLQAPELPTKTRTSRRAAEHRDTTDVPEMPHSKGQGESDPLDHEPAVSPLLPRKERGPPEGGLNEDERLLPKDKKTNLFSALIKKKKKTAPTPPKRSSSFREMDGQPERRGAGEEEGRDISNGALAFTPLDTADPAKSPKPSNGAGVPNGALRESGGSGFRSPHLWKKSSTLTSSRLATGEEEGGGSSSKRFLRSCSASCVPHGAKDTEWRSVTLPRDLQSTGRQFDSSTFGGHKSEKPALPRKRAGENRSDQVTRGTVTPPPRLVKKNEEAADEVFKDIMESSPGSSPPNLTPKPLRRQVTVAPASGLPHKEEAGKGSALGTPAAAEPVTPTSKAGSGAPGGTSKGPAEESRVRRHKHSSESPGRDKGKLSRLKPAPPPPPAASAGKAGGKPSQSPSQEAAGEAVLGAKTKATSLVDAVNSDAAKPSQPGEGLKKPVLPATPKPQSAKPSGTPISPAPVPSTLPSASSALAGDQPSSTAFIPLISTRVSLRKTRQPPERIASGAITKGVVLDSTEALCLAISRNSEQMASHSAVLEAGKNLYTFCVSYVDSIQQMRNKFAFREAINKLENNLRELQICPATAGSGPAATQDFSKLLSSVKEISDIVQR
Chain of Platelet-derived growth factor receptor beta (Homo sapiens) (P09619 whole entry): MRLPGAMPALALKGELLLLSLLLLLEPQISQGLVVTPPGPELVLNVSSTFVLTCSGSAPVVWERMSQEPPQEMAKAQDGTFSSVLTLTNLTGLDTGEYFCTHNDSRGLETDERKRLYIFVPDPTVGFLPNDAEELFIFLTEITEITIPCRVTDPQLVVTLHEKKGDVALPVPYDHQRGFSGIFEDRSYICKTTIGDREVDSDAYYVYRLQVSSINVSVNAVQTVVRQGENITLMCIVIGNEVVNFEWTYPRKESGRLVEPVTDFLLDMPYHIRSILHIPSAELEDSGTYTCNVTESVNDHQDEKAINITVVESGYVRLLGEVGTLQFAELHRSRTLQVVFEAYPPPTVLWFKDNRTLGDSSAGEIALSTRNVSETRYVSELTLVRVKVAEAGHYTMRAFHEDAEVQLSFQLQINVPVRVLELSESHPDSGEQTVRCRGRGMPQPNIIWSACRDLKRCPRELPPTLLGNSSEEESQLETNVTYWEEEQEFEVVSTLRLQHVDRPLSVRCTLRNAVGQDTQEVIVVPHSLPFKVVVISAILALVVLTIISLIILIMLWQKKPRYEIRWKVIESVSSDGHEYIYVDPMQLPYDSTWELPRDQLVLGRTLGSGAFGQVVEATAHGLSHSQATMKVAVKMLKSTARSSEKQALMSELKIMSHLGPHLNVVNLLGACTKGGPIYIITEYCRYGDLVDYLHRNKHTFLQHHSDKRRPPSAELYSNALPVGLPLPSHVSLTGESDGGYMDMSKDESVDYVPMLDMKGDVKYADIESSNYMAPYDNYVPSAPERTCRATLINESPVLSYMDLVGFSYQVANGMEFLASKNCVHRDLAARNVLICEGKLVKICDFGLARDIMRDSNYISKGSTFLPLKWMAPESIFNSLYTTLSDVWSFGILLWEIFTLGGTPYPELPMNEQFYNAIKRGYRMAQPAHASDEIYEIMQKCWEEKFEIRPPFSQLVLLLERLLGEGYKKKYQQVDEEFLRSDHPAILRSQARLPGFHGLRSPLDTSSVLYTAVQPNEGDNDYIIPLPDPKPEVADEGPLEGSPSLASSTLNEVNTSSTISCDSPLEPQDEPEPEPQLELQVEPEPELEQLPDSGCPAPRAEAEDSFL
Chain of FLT3 (P36888 whole entry): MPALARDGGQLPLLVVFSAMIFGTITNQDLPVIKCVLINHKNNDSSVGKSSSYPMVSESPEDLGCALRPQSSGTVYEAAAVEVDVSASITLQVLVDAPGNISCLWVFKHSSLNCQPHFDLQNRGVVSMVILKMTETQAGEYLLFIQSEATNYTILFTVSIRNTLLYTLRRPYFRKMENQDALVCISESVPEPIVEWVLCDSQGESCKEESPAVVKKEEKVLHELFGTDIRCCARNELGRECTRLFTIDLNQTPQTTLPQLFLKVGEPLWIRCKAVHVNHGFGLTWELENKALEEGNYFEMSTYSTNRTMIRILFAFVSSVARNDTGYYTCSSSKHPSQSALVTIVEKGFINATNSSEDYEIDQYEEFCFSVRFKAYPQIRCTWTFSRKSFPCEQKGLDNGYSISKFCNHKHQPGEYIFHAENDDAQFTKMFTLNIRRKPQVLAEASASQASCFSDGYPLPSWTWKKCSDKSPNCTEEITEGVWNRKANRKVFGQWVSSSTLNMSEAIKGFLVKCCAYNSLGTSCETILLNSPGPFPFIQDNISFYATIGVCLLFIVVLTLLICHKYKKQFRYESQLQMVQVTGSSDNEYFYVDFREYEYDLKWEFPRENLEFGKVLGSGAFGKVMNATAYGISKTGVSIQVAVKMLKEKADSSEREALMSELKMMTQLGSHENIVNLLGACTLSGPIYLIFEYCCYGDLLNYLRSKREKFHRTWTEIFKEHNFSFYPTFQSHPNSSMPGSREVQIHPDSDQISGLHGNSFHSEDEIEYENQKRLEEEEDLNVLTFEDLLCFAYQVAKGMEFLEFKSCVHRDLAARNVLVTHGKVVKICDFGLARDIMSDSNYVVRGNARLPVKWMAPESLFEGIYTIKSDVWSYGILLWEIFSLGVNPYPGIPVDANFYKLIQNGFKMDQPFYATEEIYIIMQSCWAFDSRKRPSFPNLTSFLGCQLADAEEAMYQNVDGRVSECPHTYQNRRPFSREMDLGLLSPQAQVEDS

Structure (SMILES): Cc1ccc(C(=O)Nc2ccc(Cl)cc2)cc1C#Cc1cc(-c2cnn(C)c2)cnc1N
- inhibition at 1 h, 1 µM (FLT3): 5.9%
- inhibition [1]: 70.5%
- inhibition [2]: 77.6%
- inhibition [3]: 82.1%
- inhibition [4]: 42.7%
- IC50 (RAW264.7): 130 nM
